The results in this text go back to BindingDB's records for doi:10.1021/jm0504454 (Sapienza University of Rome, 2005).

The IC50 is the concentration that gives 50% inhibition. Lower therefore signals inhibition by little substance.

RNA-directed RNA polymerase, sequence (O39930 whole entry): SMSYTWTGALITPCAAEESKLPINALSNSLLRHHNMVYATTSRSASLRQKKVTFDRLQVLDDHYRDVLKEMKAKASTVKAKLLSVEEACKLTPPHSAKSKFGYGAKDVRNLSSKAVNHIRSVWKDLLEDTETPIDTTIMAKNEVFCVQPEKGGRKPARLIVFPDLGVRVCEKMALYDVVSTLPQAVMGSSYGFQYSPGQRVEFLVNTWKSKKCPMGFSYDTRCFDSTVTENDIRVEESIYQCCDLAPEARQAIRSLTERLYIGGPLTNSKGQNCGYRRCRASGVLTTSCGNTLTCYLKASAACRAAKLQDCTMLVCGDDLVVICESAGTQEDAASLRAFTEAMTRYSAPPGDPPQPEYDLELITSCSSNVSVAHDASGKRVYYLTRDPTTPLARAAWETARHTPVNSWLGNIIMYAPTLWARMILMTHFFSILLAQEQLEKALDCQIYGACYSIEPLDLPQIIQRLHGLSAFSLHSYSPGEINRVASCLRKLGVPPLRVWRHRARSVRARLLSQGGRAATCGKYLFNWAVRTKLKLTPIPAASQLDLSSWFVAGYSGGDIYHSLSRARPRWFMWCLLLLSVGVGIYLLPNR

The assay concerns the target RNA-directed RNA polymerase (UniProt O39930). The experiment in a line: Inhibitory concentration against NS5B HCV polymerase using [alpha-32P]UTP as radioligand (30 degree C for 2 h, at pH 7.5 with Tris-HCl buffer). The method, boiled down: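 Recombinant HCV RdRp (1 nM) in 20 mM Tris-HCl pH 7.5, 5 mM MgCl2, 1 mM DTT, 1 mM EDTA, RNase inhibitor, 50 µg/mL actinomycin D, 10 µg/mL RNA template, 0.5 mM ATP/CTP/GTP, [α-32P]UTP, limiting nucleotide 10 µM. 30 °C, 2 h; proteinase K stop, extraction, urea-PAGE, phosphorimaging. IC50s rescaled by a reference inhibitor's measured/literature IC50 ratio.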
With `O=C(O)C(=O)CC(=O)c1cccc(OCc2cccc(Oc3ccccc3)c2)c1` [(Z)-2-Hydroxy-4-oxo-4-[3-(3-phenoxy-benzyloxy)-phenyl]-but-2-enoic acid], the IC50 was 50 µM.

`O=C(O)C(=O)CC(=O)c1cccc(-c2ccccc2)c1`: the concentration for half-maximal inhibition (IC50) stood at 28 µM.

`Cc1ccc(Cn2cccc2C=CC(=O)CC(=O)C(=O)O)cc1` showed an IC50 of 28 µM.

Compound `O=C(O)C(=O)CC(=O)c1ccc(N2CCCCC2)s1` [(Z)-2-Hydroxy-4-oxo-4-(5-piperidin-1-yl-thiophen-2-yl)-but-2-enoic acid] showed an IC50 of 8.2 µM.

Compound `O=C(O)C(=O)CC(=O)c1cccc(OCc2ccc(-c3ccccc3)cc2)c1` [(Z)-4-[3-(Biphenyl-4-ylmethoxy)-phenyl]-2-hydroxy-4-oxo-but-2-enoic acid] returned an IC50 of 50 µM.

As for `O=C(O)C(=O)CC(=O)c1cc(I)cn1Cc1ccc(F)cc1` [(Z)-4-[1-(4-Fluoro-benzyl)-4-iodo-1H-pyrrol-2-yl]-2-hydroxy-4-oxo-but-2-enoic acid], the concentration for half-maximal inhibition (IC50) is 18 µM.

As to `Cc1ccccc1Cn1cccc1C=CC(=O)CC(=O)C(=O)O` [(Z)-6-[1-((E)-obenzyl)-1H-Pyrrol-2-yl]-2-hydroxy-4-oxo-hexa-2,5-dienoic acid], the IC50 turned out to be 18 µM. In other words, the double-digit micromolar range.

In turn, `Cc1cc(C)c(C(=O)CC(=O)C(=O)O)s1` [(Z)-4-(3,5-Dimethyl-thiophen-2-yl)-2-hydroxy-4-oxo-but-2-enoic acid] showed a concentration for half-maximal inhibition (IC50) of 8.2 µM.

`O=C(O)C(=O)CC(=O)c1ccsc1Cc1ccc(F)cc1` [(Z)-4-[2-(4-Fluoro-benzyl)-thiophen-3-yl]-2-hydroxy-4-oxo-but-2-enoic acid] returned an IC50 of 18 µM.

In turn, `O=C(C=Cc1c[nH]c2ccc(Cl)cc12)CC(=O)C(=O)O` [(Z)-6-((E)-5-Chloro-1H-indol-3-yl)-2-hydroxy-4-oxo-hexa-2,5-dienoic acid] came in with an IC50 of 18 µM.

Compound `O=C(O)C(=O)CC(=O)c1cccc(Oc2ccccc2)c1` displayed a concentration for half-maximal inhibition (IC50) of 19 µM.

Turning to `N#CCCCCn1cccc1C(=O)CC(=O)C(=O)O` [(Z)-4-[1-(4-Cyano-butyl)-1H-pyrrol-2-yl]-2-hydroxy-4-oxo-but-2-enoic acid], the IC50 stood at 13 µM.

Take `O=C(O)C(=O)CC(=O)c1ccco1`: the concentration for half-maximal inhibition (IC50) came out at 50 µM.

In turn, `O=C(O)C(=O)CC(=O)c1cccc(NC(=O)C(=O)O)c1` [(Z)-2-Hydroxy-4-[3-(oxalyl-amino)-phenyl]-4-oxo-but-2-enoic acid] yielded a concentration for half-maximal inhibition (IC50) of 19 µM.

In the case of `O=C(O)C(=O)CC(=O)c1cccn1Cc1ccc(O)cc1` [(Z)-2-Hydroxy-4-[1-(4-hydroxy-benzyl)-1H-pyrrol-2-yl]-4-oxo-but-2-enoic acid], the IC50 is 13 µM. This IC50 and that of the compound before are within 1.5-fold of each other.

`N#Cc1cccc(Cl)c1COc1cc(O)cc(C(=O)CC(=O)C(=O)O)c1` [(Z)-4-[3-(2-Chloro-6-cyano-benzyloxy)-5-hydroxy-phenyl]-2-hydroxy-4-oxo-but-2-enoic acid] had an IC50 of 0.1 µM.

The compound `O=C(C=Cc1cccn1Cc1cccc(F)c1)CC(=O)C(=O)O` [(Z)-6-[1-(3-Fluoro-benzyl)-1H-pyrrol-2-yl]-2-hydroxy-4-oxo-hexa-2,5-dienoic acid] showed a half-maximal inhibitory concentration (IC50) of 18 µM.

For the compound `Cn1cc(C(=O)c2ccc(F)cc2)cc1C=CC(=O)CC(=O)C(=O)O` [(Z)-6-[4-(4-Fluoro-benzoyl)-1-methyl-1H-pyrrol-2-yl]-2-hydroxy-4-oxo-hexa-2,5-dienoic acid], the 50% inhibitory concentration (IC50) worked out at 16 µM.

As for `O=C(O)C(=O)CC(=O)c1cccn1Cc1ccc2ccccc2c1` [(Z)-2-Hydroxy-4-(1-naphthalen-2-ylmethyl-1H-pyrrol-2-yl)-4-oxo-but-2-enoic acid], the IC50 was 13 µM.

In the case of `COc1ccc(Cn2cccc2C=CC(=O)CC(=O)C(=O)O)cc1`, the IC50 was 16 µM.
